Results: ChEMBL document CHEMBL1123594, “Antiradiation compounds. 20. 1-Methylquinolinium(and pyridinium)-2-dithioacetic acid derivatives” (J Med Chem, 1987)

Columns and labels:
[1] = tested on: Mus musculus; experiment: Percent survival was determined over a period of 30 days after intraperitoneal administration of a dose of 18.8 mg/kg in mice; assay type: functional; conditions: ip, 720 h
Summary of the method: (§1)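 Female C57 B16 mice (18-20 g), groups of 10, dosed ip in water or 10-20% aqueous ethanol (sometimes with Klucel or a Tween). Whole-body 1000-rad γ-irradiation 30 min after dosing. Survival was followed over 30 days, and animals alive beyond 30 days were counted as protected. Testing was done at Walter Reed Army Institute of Research.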

[2] = tested on: Mus musculus; experiment: Percent survival was determined over a period of 30 days after intraperitoneal administration of a dose of 37.5 mg/kg in mice; assay type: functional; conditions: ip, 720 h; summary of the method: as §1
[3] = tested on: Mus musculus; experiment: Percent survival was determined over a period of 30 days after intraperitoneal administration of a dose of 75 mg/kg in mice; assay type: functional; summary of the method: as §1
[4] = Toxic dose was determined after (ip) administration of a dose of 75 mg/kg in mice at 1000-rad-gamma-radiation for 30 mins; assay type: toxicity, organism-based; parameters: dose 75 mg/kg; conditions: mouse, in vivo
Summary of the method: (§2)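 Drug-toxicity deaths were counted within the radioprotection groups: 10 female C57 B16 mice, dosed by the route stated, then given whole-body 1000-rad γ-irradiation 30 min later. Deaths attributed to compound toxicity occurred before day 5 and were scored separately from the 30-day survival count.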

[5] = tested on: Mus musculus; experiment: Percent survival was determined over a period of 30 days after intraperitoneal administration of a dose of 4.7 mg/kg in mice; assay type: functional; conditions: ip, 720 h; summary of the method: as §1
[6] = tested on: Mus musculus; experiment: Percent survival was determined over a period of 30 days after intraperitoneal administration of a dose of 9.4 mg/kg in mice; assay type: functional; conditions: ip, 720 h; summary of the method: as §1
[7] = Toxic dose was determined after (ip) administration of a dose of 18.8 mg/kg in mice at 1000-rad-gamma-radiation for 30 mins; assay type: toxicity, organism-based; parameters: dose 18.8 mg/kg; conditions: mouse, in vivo; summary of the method: as §2
[8] = Toxic dose was determined after (ip) administration of a dose of 37.5 mg/kg in mice at 1000-rad-gamma-radiation for 30 mins; assay type: toxicity, organism-based; parameters: dose 37.5 mg/kg; conditions: mouse, in vivo; summary of the method: as §2
[9] = species: Mus musculus; experiment: Percent protective effect was determined in mice using 825 rads for 30 min; assay type: functional
[10] = tested on: Mus musculus; experiment: Percent survival was determined over a period of 30 days after intraperitoneal administration of a dose of 2.34 mg/kg in mice; assay type: functional; conditions: ip, 720 h; summary of the method: as §1
[11] = tested on: Mus musculus; experiment: Percent survival was determined over a period of 30 days after intraperitoneal administration of a dose of 4.69 mg/kg in mice; assay type: functional; conditions: ip, 720 h; summary of the method: as §1
[12] = Toxic dose was determined after (ip) administration of a dose of 9.38 mg/kg in mice at 1000-rad-gamma-radiation for 30 mins; assay type: toxicity, organism-based; parameters: dose 9.38 mg/kg; conditions: mouse, in vivo; summary of the method: as §2
[13] = tested on: Mus musculus; experiment: Percent survival was determined over a period of 30 days after intraperitoneal administration of a dose of 9.38 mg/kg in mice; assay type: functional; conditions: ip, 720 h; summary of the method: as §1
[14] = tested on: Mus musculus; experiment: Percent protective effect was determined in mice using 825 rads for 30 min after administration of 350 mg/kg; assay type: functional
[15] = tested on: Mus musculus; experiment: Percent protective effect was determined in mice using 1000 rads for 30 min after administration of 25 mg/kg; assay type: functional
[16] = tested on: Mus musculus; experiment: Percent survival was determined over a period of 30 days after oral administration of a dose of 150 mg/kg in mice; assay type: functional; conditions: 720 h
Summary of the method: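 Female C57 B16 mice (18-20 g), groups of 10, dosed orally. Whole-body 1000-rad γ-irradiation 30 min after dosing. Percent survival was scored over 30 days, with mice surviving beyond 30 days counted as protected.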

[17] = Toxic dose was determined after (po) administration of a dose of 300 mg/kg in mice at 1000-rad-gamma-radiation for 30 mins; assay type: toxicity, organism-based; parameters: dose 300 mg/kg; conditions: mouse, in vivo; summary of the method: as §2
[18] = Toxic dose was determined after (ip) administration of a dose of 150 mg/kg in mice at 1000-rad-gamma-radiation for 30 mins; assay type: toxicity, organism-based; parameters: dose 150 mg/kg; conditions: mouse, in vivo; summary of the method: as §2
[19] = tested on: Mus musculus; experiment: Percent survival was determined over a period of 30 days after intraperitoneal administration of a dose of 150 mg/kg in mice; assay type: functional; conditions: ip, 720 h; summary of the method: as §1
[20] = tested on: Mus musculus; experiment: Percent protective effect was determined in mice using 600 rads for 30 min after administration of 100 mg/kg; assay type: functional

Question: Which survival at 18.8 mg/kg [1] does the source give for `CN(C)CCNC(=Cc1ccc2ccccc2[n+]1C)NCCN(C)C.[I-]` here?
Answer: 0%

Question: And the survival at 37.5 mg/kg [2]?
Answer: 0%

Question: What about the survival at 75 mg/kg ([3]; Mus musculus, ip, 720 h) of the same compound?
Answer: 0%

Question: And the LD50 at 0.5 h [4]?
Answer: 90 mg/kg

Question: Which results are given for `COC(CN/C(=C/c1ccc2ccccc2[n+]1C)SC)OC.[I-]`?
Answer: survival at 18.8 mg/kg [1]: 30%; survival at 4.7 mg/kg [5]: 0%; survival at 9.4 mg/kg [6]: 0%; LD50 at 0.5 h [7]: 30 mg/kg

Question: What does the source list for `COCCN/C(=C/c1ccc2ccccc2[n+]1C)SC.[I-]`?
Answer: survival at 18.8 mg/kg [1]: 0%; survival at 37.5 mg/kg [2]: 0%; survival at 9.4 mg/kg [6]: 0%; LD50 at 0.5 h [8]: 50 mg/kg

Question: Which Protective effect [9] does the source give for `O=[N+]([O-])c1ccc(CSC(=S)C[n+]2ccccc2)cc1.[Cl-]` here?
Answer: 33%

Question: For `CS/C(=C\c1ccc2cc(C)ccc2[n+]1C)N1CCOCC1.[I-]`, which survival at 2.34 mg/kg [10] is on record?
Answer: 0%

Question: What about the survival at 4.69 mg/kg [11] of the same compound?
Answer: 0%

Question: And the LD50 at 0.5 h [12]?
Answer: 15 mg/kg

Question: And the survival at 9.38 mg/kg [13]?
Answer: 60%

Question: Which Protective effect [14] does the source give for `N#CC(C#N)=C([S-])[S-].[K+].[K+]` here?
Answer: >25%

Question: What does the source list for `CS/C(=C\c1cccc[n+]1C)N1CCN(C)CC1.[I-]`?
Answer: survival at 18.8 mg/kg [1]: 10%; survival at 4.7 mg/kg [5]: 0%; survival at 9.4 mg/kg [6]: 0%; LD50 at 0.5 h [7]: 60 mg/kg

Question: For `N#CC(C#N)=C([S-])[S-].[Zn+2]`, which Protective effect [15] is on record?
Answer: <25%

Question: Which Protective effect [9] does the source give for `NC(=O)c1ccc[n+](CC(=S)[S-])c1` here?
Answer: >45%

Question: For `C=CCSC(=S)C[n+]1ccccc1.[Cl-]`, which Protective effect [9] is on record?
Answer: >17%

Question: With `CS/C(=C\c1ccc2ccccc2[n+]1C)NCCCO.[I-]` as the compound, how does the survival at 18.8 mg/kg [1] read?
Answer: 0%

Question: And the survival at 37.5 mg/kg [2]?
Answer: 0%

Question: What about the survival at 9.4 mg/kg [6] of the same compound?
Answer: 0%

Question: What about the LD50 at 0.5 h [8] of the same compound?
Answer: 50 mg/kg

Question: For `CSC(=Cc1ccc2ccccc2[n+]1C)SC.[I-]`, which survival at 37.5 mg/kg [2] is on record?
Answer: 0%

Question: What about the Survival ([3]; 75 mg/kg) of the same compound?
Answer: 0%

Question: And the survival at 150 mg/kg [16]?
Answer: 10%

Question: What about the LD50 at 0.5 h [17] of the same compound?
Answer: > 300 mg/kg

Question: What about the LD50 at 0.5 h [18] of the same compound?
Answer: 300 mg/kg

Question: What about the survival at 150 mg/kg [19] of the same compound?
Answer: 60%

Question: With `CCOC(=O)C(C#N)=C([S-])[S-].[K+].[K+]` as the compound, how does the Protective effect [20] read?
Answer: 50%

Question: Which results are given for `CSC(=Cc1cccc[n+]1C)SC.[I-]`?
Answer: survival at 18.8 mg/kg [1]: 50%; survival at 4.7 mg/kg [5]: 0%; survival at 9.4 mg/kg [6]: 0%; LD50 at 0.5 h [7]: 30 mg/kg
